ChEMBL document CHEMBL1909581, “Growth inhibition of human lung cancer cells via down-regulation of epidermal growth factor receptor signaling by yuanhuadine, a daphnane diterpene from Daphne genkwa” (J Nat Prod, 2011)
The source made the active and inactive calls. The calls are words filed in the database; no cut-off is given here.

Assays:
NCI-H292 = assay: Antiproliferative activity against gefitinib resistant human NCI-H292 cells after 3 days by SRB assay; type: functional, cell-based; settings: NCI-H292, 72 h
T47D = assay: Antiproliferative activity against human T47D cells after 3 days by SRB assay; type: functional, cell-based; settings: 72 h
Outline: (§1)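 Cells seeded at 5 × 10^4 cells/mL and exposed to a range of concentrations for 3 days. Fixed with 10% TCA, then SRB stain read. Growth expressed as % of solvent-treated control. IC50 obtained by nonlinear regression of percent survival versus concentration.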

SK-HEP1 = assay: Antiproliferative activity against human SKHEP1 cells after 3 days by SRB assay; type: functional, cell-based; settings: SK-HEP1, 72 h; outline: as §1
A549 [1] = assay: Antiproliferative activity against human A549 cells assessed as growth inhibition incubated for 24 hrs measured 24 hrs after compound washout by SRB assay; type: functional, cell-based
Outline: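 A549 cells exposed to a range of concentrations for 24 h, washed with PBS and kept in drug-free medium for 24 h. Compared with continuous 24 h and 48 h exposure. Viability read by SRB. Means ± SE of triplicate tests.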

A549 [2] = assay: Antiproliferative activity against human A549 cells assessed as growth inhibition incubated for 24 hrs measured 48 hrs after compound washout by SRB assay; type: functional, cell-based
A549 [3] = assay: Cell cycle arrest in human A549 cells assessed as accumulation at Sub-G1 phase at 5 nM after 24 hrs by propidium iodide staining-based flow cytometric analysis (reference value: 0.2 %); type: functional
A549 [4] = assay: Cell cycle arrest in human A549 cells assessed as accumulation at G0/G1 phase at 5 nM after 24 hrs by propidium iodide staining-based flow cytometric analysis (reference value: 49.6 %); type: functional
A549 [5] = assay: Cell cycle arrest in human A549 cells assessed as accumulation at G2/M phase at 5 nM after 24 hrs by propidium iodide staining-based flow cytometric analysis (reference value: 18.9 %); type: functional
A549 [6] = assay: Cell cycle arrest in human A549 cells assessed as accumulation at Sub-G1 phase at 20 nM after 24 hrs by propidium iodide staining-based flow cytometric analysis (reference value: 0.2 %); type: functional
A549 [7] = assay: Cell cycle arrest in human A549 cells assessed as accumulation at G2/M phase at 20 nM after 24 hrs by propidium iodide staining-based flow cytometric analysis (reference value: 18.9 %); type: functional
A549 [8] = assay: Cell cycle arrest in human A549 cells assessed as accumulation at S phase at 100 nM after 24 hrs by propidium iodide staining-based flow cytometric analysis (reference value: 31.6 %); type: functional
A549 [9] = assay: Cell cycle arrest in human A549 cells assessed as accumulation at Sub-G1 phase at 5 nM after 48 hrs by propidium iodide staining-based flow cytometric analysis (reference value: 0.2 %); type: functional
A549 [10] = assay: Cell cycle arrest in human A549 cells assessed as accumulation at G0/G1 phase at 20 nM after 48 hrs by propidium iodide staining-based flow cytometric analysis (reference value: 49.6 %); type: functional
A549 [11] = assay: Cell cycle arrest in human A549 cells assessed as accumulation at Sub-G1 phase at 100 nM after 48 hrs by propidium iodide staining-based flow cytometric analysis (reference value: 0.2 %); type: functional
A549 [12] = assay: Cell cycle arrest in human A549 cells assessed as accumulation at G0/G1 phase at 100 nM after 48 hrs by propidium iodide staining-based flow cytometric analysis (reference value: 49.6 %); type: functional
A549 [13] = assay: Cell cycle arrest in human A549 cells assessed as accumulation at S phase at 100 nM after 48 hrs by propidium iodide staining-based flow cytometric analysis (reference value: 31.6 %); type: functional
A549 [14] = assay: Downregulation of CDK4 expression in human A549 cells at G1 phase at 5 to 100 nM after 24 to 48 hrs by Western blot analysis; type: functional, cell-based
Outline: (§2)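 A549 cells treated with a range of concentrations for 24 or 48 h. Lysates run on 6–15% SDS-PAGE and blotted to PVDF, blocked in 5% milk/PBST. Primary antibodies overnight at 4 °C, secondary 2 h at room temperature, ECL detection. Representative of three independent experiments.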

A549 [15] = assay: Downregulation of CDK2 expression in human A549 cells at G1 phase at 5 to 100 nM after 24 to 48 hrs by Western blot analysis; type: functional, cell-based; outline: as §2
A549 [16] = assay: Downregulation of phosphorylated Rb expression in human A549 cells at G1 phase at 5 to 100 nM after 24 to 48 hrs by Western blot analysis; type: functional, cell-based; outline: as §2
[17] = biological target: Mitogen-activated protein kinase; ERK1/ERK2 (Homo sapiens) (UniProt P27361+P28482); assay: Inhibition of ERK1/2 in human A549 cells at 5 to 40 nM after 24 hrs by Western blot analysis; type: cell-based
Outline: (§3)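 A549 cells (RPMI 1640, 10% FBS, 37 °C, 5% CO2) exposed to the compound at various concentrations for 24 or 48 h. Lysates run on 6–15% SDS-PAGE, transferred to PVDF, probed with primary antibodies overnight at 4 °C, and detected by ECL. Blots shown are representative of three independent experiments.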

[18] = biological target: 3-phosphoinositide-dependent protein kinase 1 (Homo sapiens) (UniProt O15530); assay: Inhibition of PDK1 phosphorylation in human A549 cells after 24 hrs by Western blot analysis; type: cell-based; outline: as §3
[19] = biological target: Signal transducer and activator of transcription 3 (Homo sapiens) (UniProt P40763); assay: Inhibition of STAT3 phosphorylation in human A549 cells after 24 hrs by Western blot analysis; type: cell-based; outline: as §3
[20] = biological target: Serine/threonine-protein kinase mTOR (Homo sapiens) (UniProt P42345); assay: Inhibition of MTOR-mediated p70S6K activation in human A549 cells at 20 nM after 24 to 48 hrs by Western blot analysis; type: cell-based; outline: as §3
[21] = biological target: Hepatocyte growth factor receptor (Homo sapiens) (UniProt P08581); assay: Inhibition of c-Met-mediated Akt phosphorylation in HGF-stimulated human A549 cells pretreated at 5 to 100 nM by Western blot analysis; type: cell-based
Outline: (§4)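 A549 cells pretreated for 2 h with the compound at 5, 20 or 100 nM, then stimulated with HGF (50 ng/mL) for 10 min. c-Met and its downstream signalling proteins read by Western blot (SDS-PAGE, PVDF transfer, ECL detection).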

[22] = biological target: Hepatocyte growth factor receptor (Homo sapiens) (UniProt P08581); assay: Inhibition of c-Met-mediated STAT3 phosphorylation in HGF-stimulated human A549 cells pretreated at 5 to 100 nM by Western blot analysis; type: cell-based; outline: as §4
[23] = biological target: Hepatocyte growth factor receptor (Homo sapiens) (UniProt P08581); assay: Inhibition of c-Met-mediated MTOR phosphorylation in HGF-stimulated human A549 cells pretreated at 5 to 100 nM by Western blot analysis; type: cell-based; outline: as §4
[24] = biological target: Hepatocyte growth factor receptor (Homo sapiens) (UniProt P08581); assay: Inhibition of c-Met-mediated 4EBP1 phosphorylation in HGF-stimulated human A549 cells pretreated at 5 to 100 nM by Western blot analysis; type: cell-based; outline: as §4
Mus musculus = assay: Toxicity in BALB/c mouse xenografted with human A549 cells in assessed as overt signs at 0.5 mg/kg, po once daily for 14 days measured for 27 days relative to control; type: organism-based; design: dose 0.5 mg/kg, route oral; settings: in vivo, 648 h
Outline: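 Female nu/nu mice were injected sc in the right flank with 3 × 10^6 A549 cells. At about 100 mm3 tumour volume, mice were randomised into groups of five. Compound was given orally at 0.2 or 0.5 mg/kg once daily for 14 days in ethanol/Tween 80/H2O (1:1:98). Body weight and overt toxicity were monitored against vehicle controls.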

Sequence of Hepatocyte growth factor receptor (Homo sapiens) (P08581 whole entry): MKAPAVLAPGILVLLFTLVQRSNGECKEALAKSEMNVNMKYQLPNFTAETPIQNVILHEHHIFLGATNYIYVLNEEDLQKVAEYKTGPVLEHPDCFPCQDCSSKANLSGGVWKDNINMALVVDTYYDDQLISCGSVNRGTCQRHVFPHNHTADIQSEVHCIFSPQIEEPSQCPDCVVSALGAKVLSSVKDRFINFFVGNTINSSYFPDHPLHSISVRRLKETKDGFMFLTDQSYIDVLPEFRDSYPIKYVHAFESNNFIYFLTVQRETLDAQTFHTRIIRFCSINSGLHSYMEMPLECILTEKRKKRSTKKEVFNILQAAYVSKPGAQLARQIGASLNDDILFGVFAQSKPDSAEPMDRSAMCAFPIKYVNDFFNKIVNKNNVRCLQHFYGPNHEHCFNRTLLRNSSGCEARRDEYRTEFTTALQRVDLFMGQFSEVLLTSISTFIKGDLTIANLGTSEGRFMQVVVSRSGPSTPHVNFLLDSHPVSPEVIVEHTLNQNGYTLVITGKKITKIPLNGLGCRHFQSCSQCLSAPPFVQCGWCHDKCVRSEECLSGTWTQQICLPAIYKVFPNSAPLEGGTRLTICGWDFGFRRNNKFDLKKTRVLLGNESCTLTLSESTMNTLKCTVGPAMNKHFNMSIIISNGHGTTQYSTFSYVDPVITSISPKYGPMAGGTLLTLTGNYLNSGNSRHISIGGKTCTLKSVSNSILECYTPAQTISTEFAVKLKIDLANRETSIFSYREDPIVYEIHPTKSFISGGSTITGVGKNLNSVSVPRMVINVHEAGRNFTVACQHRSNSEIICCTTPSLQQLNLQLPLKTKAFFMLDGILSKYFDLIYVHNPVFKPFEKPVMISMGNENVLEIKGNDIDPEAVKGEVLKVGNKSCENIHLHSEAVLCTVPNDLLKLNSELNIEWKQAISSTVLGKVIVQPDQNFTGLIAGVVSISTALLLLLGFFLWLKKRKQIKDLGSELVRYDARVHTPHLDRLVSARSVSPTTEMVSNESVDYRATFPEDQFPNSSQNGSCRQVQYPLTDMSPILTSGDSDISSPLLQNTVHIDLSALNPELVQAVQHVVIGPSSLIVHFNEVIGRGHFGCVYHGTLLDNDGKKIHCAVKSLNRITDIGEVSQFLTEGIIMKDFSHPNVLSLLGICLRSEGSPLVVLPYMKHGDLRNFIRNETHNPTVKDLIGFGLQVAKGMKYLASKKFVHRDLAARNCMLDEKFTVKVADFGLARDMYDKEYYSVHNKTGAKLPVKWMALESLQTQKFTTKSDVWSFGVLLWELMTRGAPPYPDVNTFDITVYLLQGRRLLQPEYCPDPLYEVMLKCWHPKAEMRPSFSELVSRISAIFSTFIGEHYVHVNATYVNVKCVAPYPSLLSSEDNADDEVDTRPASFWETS
Sequence of Mitogen-activated protein kinase; ERK1/ERK2 (Homo sapiens) (P27361 whole entry, looked up): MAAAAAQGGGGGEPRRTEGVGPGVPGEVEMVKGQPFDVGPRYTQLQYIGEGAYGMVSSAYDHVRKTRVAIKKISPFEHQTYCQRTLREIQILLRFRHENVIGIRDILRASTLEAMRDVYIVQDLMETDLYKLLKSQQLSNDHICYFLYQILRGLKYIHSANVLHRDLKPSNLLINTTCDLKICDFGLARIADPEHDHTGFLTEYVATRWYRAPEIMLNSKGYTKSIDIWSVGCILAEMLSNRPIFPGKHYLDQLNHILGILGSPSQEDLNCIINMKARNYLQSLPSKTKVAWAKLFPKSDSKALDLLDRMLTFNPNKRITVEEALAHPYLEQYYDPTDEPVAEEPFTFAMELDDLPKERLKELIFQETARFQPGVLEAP
Sequence of Mitogen-activated protein kinase; ERK1/ERK2 (Homo sapiens) (P28482 whole entry, looked up): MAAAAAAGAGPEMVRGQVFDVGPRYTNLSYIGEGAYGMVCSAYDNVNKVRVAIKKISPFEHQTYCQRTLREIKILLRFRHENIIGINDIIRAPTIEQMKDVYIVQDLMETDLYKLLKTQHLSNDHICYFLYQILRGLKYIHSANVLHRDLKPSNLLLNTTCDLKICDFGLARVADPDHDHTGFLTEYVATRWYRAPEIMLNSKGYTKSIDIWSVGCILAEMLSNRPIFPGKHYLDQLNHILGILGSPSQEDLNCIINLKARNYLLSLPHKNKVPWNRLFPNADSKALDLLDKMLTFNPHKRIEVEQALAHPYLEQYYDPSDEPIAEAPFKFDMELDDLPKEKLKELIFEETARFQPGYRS
Sequence of 3-phosphoinositide-dependent protein kinase 1 (Homo sapiens) (O15530 whole entry): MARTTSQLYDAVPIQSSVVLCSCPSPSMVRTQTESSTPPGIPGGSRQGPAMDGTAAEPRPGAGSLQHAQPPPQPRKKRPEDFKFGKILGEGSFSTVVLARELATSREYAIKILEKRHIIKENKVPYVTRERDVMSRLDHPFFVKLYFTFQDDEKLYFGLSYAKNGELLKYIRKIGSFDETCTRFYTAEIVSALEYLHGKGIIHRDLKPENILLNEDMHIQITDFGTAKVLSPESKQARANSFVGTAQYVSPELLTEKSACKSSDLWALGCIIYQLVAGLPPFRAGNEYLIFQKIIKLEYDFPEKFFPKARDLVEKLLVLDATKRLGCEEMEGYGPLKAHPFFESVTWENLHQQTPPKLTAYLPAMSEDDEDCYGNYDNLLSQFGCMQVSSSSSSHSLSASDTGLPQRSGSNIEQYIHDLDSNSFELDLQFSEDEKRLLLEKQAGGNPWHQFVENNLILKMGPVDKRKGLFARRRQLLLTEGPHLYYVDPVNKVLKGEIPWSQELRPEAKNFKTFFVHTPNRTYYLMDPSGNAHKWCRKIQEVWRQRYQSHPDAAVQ
Sequence of Signal transducer and activator of transcription 3 (Homo sapiens) (P40763 whole entry): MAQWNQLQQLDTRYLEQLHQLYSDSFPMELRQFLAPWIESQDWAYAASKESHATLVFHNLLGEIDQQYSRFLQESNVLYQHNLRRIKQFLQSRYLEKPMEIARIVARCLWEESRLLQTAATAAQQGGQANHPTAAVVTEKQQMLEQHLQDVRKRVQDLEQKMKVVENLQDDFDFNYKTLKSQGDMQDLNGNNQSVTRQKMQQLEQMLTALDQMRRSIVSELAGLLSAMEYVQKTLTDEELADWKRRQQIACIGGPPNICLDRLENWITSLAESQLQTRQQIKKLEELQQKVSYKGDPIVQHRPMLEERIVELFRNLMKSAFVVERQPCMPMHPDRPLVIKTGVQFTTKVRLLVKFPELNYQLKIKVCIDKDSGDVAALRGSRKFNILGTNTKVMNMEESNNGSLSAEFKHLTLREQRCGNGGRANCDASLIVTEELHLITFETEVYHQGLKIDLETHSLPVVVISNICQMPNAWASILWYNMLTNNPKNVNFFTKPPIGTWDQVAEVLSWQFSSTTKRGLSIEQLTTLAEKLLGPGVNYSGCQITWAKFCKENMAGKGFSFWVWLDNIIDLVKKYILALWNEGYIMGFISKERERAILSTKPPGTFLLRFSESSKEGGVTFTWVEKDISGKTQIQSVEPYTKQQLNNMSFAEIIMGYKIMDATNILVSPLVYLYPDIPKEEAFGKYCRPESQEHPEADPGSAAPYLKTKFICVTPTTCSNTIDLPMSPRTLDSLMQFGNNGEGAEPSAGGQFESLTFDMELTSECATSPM

`C=C(C)[C@@]12O[C@@]3(/C=C/C=C/CCCCC)O[C@@H]1[C@@H]1[C@@H]4O[C@]4(CO)[C@@H](O)[C@]4(O)C(=O)C(C)=C[C@H]4[C@@]1(O3)[C@H](C)[C@H]2OC(C)=O` [YUANHUADINE] gave an IC50 (NCI-H292) of less than 1 pM, an IC50 (T47D) of 12.7 µM and an IC50 (SK-HEP1) of 12.9 µM. The “growth inhibition (GI)” value (A549 [1]) was “Active”, the “growth inhibition (GI)” value (A549 [2]) was “inactive” and the Activity (A549 [3]) was 2%. For the same compound, the Activity (A549 [4]) was 67%, the Activity (A549 [5]) was 27.5% and the Activity (A549 [6]) was 1.8%. For the same compound, the Activity (A549 [7]) was 24.5%, the Activity (A549 [8]) was 6.7% and the Activity (A549 [9]) was 7.5%. For the same compound, the Activity (A549 [10]) was 62.2%, the Activity (A549 [11]) was 0.3% and the Activity (A549 [12]) was 61.1%. For the same compound, the Activity (A549 [13]) was 12.6%, the Activity (A549 [14]) was “Active” and the Activity (A549 [15]) was “Active”. The Activity (A549 [16]) was “Active”, the inhibition [17] was “Active” and the inhibition [18] was “Dose-dependent effect”. The inhibition [19] was “Dose-dependent effect”, the inhibition [20] was “Active” and the inhibition [21] was “Active”. The inhibition [22] was “Active”, the inhibition [23] was “Active” and the inhibition [24] was “Active”. For the same compound, the Activity (Mus musculus) was “Non-toxic”.
